The source of these data is article PMC7251976 (Nature chemical biology, 2020).

Data set [1] concerns LOX-IMVI cells. Nature of the data set: Cell viability assay. In kind it is cell-based, human. In short, it runs like this:
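LOX-IMVI cells seeded at 1000/well, left to adhere 24 h, then exposed to compound for 72 h. Viability read as cellular ATP by CellTiter-Glo. For rescue, one of the following was added at seeding: fer-1 1.5 μM, lip-1 1 μM, DFO 50 μM or zileuton 10 μM. Rescue data plotted as mean ± s.e.m. of 4 technical replicates.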

Data set [2] has as its target T1, GPX4 (Homo sapiens, UniProt P36969).
T1 sequence (P36969 1-170 isoform P36969-2): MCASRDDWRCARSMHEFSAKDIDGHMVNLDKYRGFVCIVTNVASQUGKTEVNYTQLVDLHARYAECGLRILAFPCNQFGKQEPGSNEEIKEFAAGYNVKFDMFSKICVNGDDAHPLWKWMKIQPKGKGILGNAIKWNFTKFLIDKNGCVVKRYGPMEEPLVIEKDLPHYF
Nature of the data set: Intact-cell cellular thermal shift assay. The data set is classed as binding. To be noted: intact LOX-IMVI cells, 10 μM, 1 h. In short, it runs like this: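 Intact cells treated with 10 μM compound or 0.1% DMSO for 1 h at 37 °C, then washed, trypsinised and aliquoted (~1 million cells each). Aliquots heated 3 min at about 40–67 °C in 3 °C steps. After lysis, insoluble material removed (20,000 rcf, 20 min, 4 °C) and soluble GPX4 measured by western blot. HCC4006 data: mean ± s.e.m., n ≥ 4 biologically independent samples.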

Data set [3] deals with T1, GPX4. Nature of the data set: Lysate CETSA. The data set is classed as binding. To be noted: assay format not stated in main text (Supplementary Fig. 11h,i). The procedure, abridged: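 Lysate from untreated cells diluted in PBS (pH 7.4) to 1 mg/mL total protein. Treated with 10 μM compound or 0.1% DMSO at 37 °C. Aliquots heated 3 min across a temperature gradient (typically 40–67 °C, 3 °C steps) and spun at 20,000 rcf. Soluble GPX4 assessed by western blot. HCC4006 data: mean ± s.e.m., n = 3 biologically independent samples.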

Data set [4] concerns the target T2, FLAG-GPX4^WT in HEK293–6E cells (Homo sapiens, UniProt P36969).
T2 sequence (P36969 1-170 isoform P36969-2): T1 sequence (P36969 1-170 isoform P36969-2)
Briefly: In-cell GPX4 mass spectrometry binding assay. To be noted: cells, 10 μM, 1 h. The procedure, abridged: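 HEK293-6E cells transfected with FLAG-GPX4WT plus SBP2 plasmids and harvested 72 h after seeding. Compound (1, 10 or 20 μM) added 1, 4 or 24 h before harvest; viability monitored. Lysis at pH 7.4 (50 mM sodium phosphate, 300 mM NaCl, 0.1% NP-40, protease inhibitors). GPX4 isolated by anti-FLAG chromatography, C4-desalted, then denaturing Q-TOF MS with deconvolution to read adduct mass.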

A further data set deals with T3, purified GPX4 (Homo sapiens, UniProt P36969).
T3 sequence (P36969 1-170 isoform P36969-2): T1 sequence (P36969 1-170 isoform P36969-2)
Briefly: Binding to purified GPX4 protein.

In data set [5] the test system is LOX-IMVI cells. Nature of the data set: Metabolite identification in cells. The data set is classed as in vitro ADME, human. The procedure, abridged:
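LOX-IMVI cells kept in serum-free Williams' medium E with 1 μM ferrostatin-1 and given test compound at 10 μM. Aliquots stopped with acetonitrile at 0, 2, 6, 24 and 48 h and centrifuged. Supernatants profiled by HPLC-DAD-HRMS; metabolite and adduct structures assigned by HPLC-MS/MS.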

Data set [6] is described as follows: Chemical stability in solution / on storage. The data set is classed as physicochemical. To be noted: prolonged periods at room temperature as a solution in DMSO.
Data set [7] in a line: Stability profiling of GPX4 inhibitors. In kind it is in vitro ADME. To be noted: Supplementary Table 3.
A short description of a further data set: Compound solubility. The data set is classed as physicochemical.
A short description of data set [8]: Pharmacokinetic study in mice after oral administration. The data set is classed as in vivo. To be noted: SCID mice, 50 mg/kg oral, over 24 h. The procedure, abridged: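 SCID mice given a single oral 50 mg/kg dose in PEG400/ethanol (90/10, v/v). Blood sampled at 1, 3, 6 and 24 h into lithium heparin tubes and centrifuged for plasma. Plasma precipitated with acetonitrile (1/5, v/v) and analysed by LC-MS/MS. Plotted as mean ± s.d.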

Another data set in a line: Toxicity. The data set is classed as in vivo. To be noted: mice.

Structures are written as SMILES.

For the molecule `O=C(/C(C[N+](=O)[O-])=N/O)N1CCN(C(c2ccc(Cl)cc2)c2ccc(Cl)cc2)CC1` [JKE-1674], in the data set with LOX-IMVI cells [1] (72 h), the “cell-killing activity / potency” value is given as “equipotent to ML210”. For the same molecule, the “rescue of cell-killing activity by ferroptosis inhibitors” value with LOX-IMVI cells [1] (co-treatment with fer-1 (1.5 μM), lip-1 or DFO) is given as “completely rescued”. Also, the “effect on GPX4 thermal stability” value on GPX4 [2] is recorded as “thermal stabilization”. Also, the “engagement of GPX4 in cell lysate” value on GPX4 [3] is reported as “unable to engage”. The “covalent GPX4 adduct mass increase” value in data set [4] is on record as “+434 Da”. Besides, the “engagement of purified recombinant GPX4” value at purified GPX4 was “unable to engage”. In addition, the “mass of adducts formed with cysteine and glutathione in cells” value in the data set on LOX-IMVI cells [5] is on record as “+434 Da”. Also, in [6], the storage stability result is given as “can decompose”. Besides, the “stability compared to chloroacetamide inhibitors” value in [7] is reported as “far greater stability”. The “solubility compared to ML210 and chloroacetamide inhibitors” value in “Compound solubility” is listed as “improves upon the solubility”. Moreover, the “detection in serum/plasma after oral dosing” value in [8] is reported as “can be detected”. In “Toxicity” (50 mg/kg, 7 consecutive dosing days), the “average body weight loss” value was no more than 10%. Also, in “Toxicity” (doses higher than 50 mg/kg), the tolerability entry is “not tolerated”.
